Experimental data pooled from the literature.
Protocols differ between the studies behind these lines.
Read-out: cell growth or viability

SMILES	cell line	assay	conditions	measurement	result
CC(=O)c1c(C)c2cnc(Nc3ccc(C4CCN(CCS(C)(=O)=O)CC4)cn3)nc2n(C2CCCC2)c1=O	T47D	ATP luminescence	72 h	IC50	177 nM
C[S+]([O-])CCCCN=C=S (stereo not shown)	T47D	MTT	24 h	IC50	30400 nM
Cc1ncsc1-c1ccc([C@H](C)NC(=O)[C@@H]2C[C@@H](O)CN2C(=O)[C@@H](c2cc(N3CCC(CN4CCC(OC5CC(Oc6cc(N7C8CCC7CN(c7cc(-c9ccccc9O)nnc7N)C8)ccn6)C5)CC4)CC3)no2)C(C)C)cc1 (stereo partly shown)	LNCaP	ATP luminescence	7 days	IC50	3.2 nM
COC(=O)c1cc(C(C)=NNc2nc(-c3ccc(S(=O)(=O)F)cc3)cs2)ccc1O	T47D	MTT	96 h	IC50	26300 nM
O=[N+]([O-])c1ccc(NCCCCCCN=C=S)c2nonc12	T47D	MTT	24 h	IC50	1200 nM
O=C1c2ccccc2-c2c3c(cc4ccnc1c24)OCO3	T47D	MTT	75 h	IC50	15900 nM
Cc1cc(=O)oc2cc(OCCCC[Se]C#N)ccc12	MIA PaCa-2	SRB	–	GI50	2600 nM
CC[C@@]1(O)C(=O)OCc2c1cc1n(c2=O)Cc2cc3ccccc3nc2-1	MIA PaCa-2	SRB	48 h	IC50	151 nM
N#C[Se]Cc1cc(=O)oc2cc(O)ccc12	T47D	SRB	–	GI50	35000 nM
N.N.[Cl][Pt][Cl]	JVM-3	ATP luminescence	10 µM, 72 h	inhibition	100%
